{"source": "ChEMBL document CHEMBL5678806", "about": "“NMS-P937, an orally available, specific small-molecule polo-like kinase 1 inhibitor with antitumor activity in solid and hematologic malignancies” (Mol Cancer Ther, 2012)", "key": {"[1]": {"experiment": "Half-life in nu/nu mouse at 10 mg/kg, iv by LC-MS analysis", "assay_type": "ADME, organism-based", "conditions": "in vivo"}, "[2]": {"biological_target": "Epidermal growth factor receptor (Homo sapiens, UniProt P00533)", "sequence (P00533 whole entry)": "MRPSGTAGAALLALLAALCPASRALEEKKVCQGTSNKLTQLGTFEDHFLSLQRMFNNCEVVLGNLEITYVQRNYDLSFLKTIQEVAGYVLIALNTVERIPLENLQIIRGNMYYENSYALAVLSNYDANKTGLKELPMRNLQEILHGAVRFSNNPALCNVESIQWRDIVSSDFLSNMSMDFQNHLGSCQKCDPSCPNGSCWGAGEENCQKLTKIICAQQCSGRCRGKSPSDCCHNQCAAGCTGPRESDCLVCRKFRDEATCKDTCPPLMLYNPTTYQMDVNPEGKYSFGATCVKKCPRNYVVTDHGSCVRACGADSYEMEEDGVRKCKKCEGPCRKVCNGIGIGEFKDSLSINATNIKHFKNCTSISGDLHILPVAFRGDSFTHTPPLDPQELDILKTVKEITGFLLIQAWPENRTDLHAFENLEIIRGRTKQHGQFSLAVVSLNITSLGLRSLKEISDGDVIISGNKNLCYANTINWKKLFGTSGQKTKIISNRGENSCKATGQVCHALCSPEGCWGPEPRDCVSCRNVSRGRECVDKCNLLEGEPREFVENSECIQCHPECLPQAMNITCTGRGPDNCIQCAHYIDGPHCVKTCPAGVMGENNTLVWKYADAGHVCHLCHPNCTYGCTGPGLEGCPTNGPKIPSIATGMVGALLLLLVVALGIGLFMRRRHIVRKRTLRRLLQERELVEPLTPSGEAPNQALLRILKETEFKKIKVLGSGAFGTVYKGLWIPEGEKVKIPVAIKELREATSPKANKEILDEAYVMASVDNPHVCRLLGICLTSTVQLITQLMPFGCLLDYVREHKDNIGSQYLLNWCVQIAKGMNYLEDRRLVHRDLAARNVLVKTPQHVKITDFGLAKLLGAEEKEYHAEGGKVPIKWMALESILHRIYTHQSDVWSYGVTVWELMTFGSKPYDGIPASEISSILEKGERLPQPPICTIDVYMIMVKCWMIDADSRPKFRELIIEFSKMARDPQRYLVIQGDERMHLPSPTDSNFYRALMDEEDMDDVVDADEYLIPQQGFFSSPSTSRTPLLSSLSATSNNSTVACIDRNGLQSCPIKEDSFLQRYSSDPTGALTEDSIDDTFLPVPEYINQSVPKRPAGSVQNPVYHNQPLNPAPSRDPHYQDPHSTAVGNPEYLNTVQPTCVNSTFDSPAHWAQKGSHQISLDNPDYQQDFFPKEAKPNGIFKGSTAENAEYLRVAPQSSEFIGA", "experiment": "Inhibition of EGFR1 (unknown origin) in presence of [gamma-33P]ATP"}, "KM12": {"system": "KM12", "experiment": "Antiproliferative activity against human KM12 cells assessed as inhibition of cell growth incubated for 72 hrs by cell-titer glo assay", "assay_type": "functional, cell-based", "conditions": "KM12, 72 h", "outline": "(§1)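 Cells seeded at 10,000–30,000/cm² (adherent) or 100,000/mL (nonadherent) in medium with 10% fetal calf serum; after 24 h, treated in duplicate with serial dilutions for 72 h. Viable cell number read by CellTiter-Glo luminescence; IC50 from sigmoidal fit; at least two independent experiments.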"}, "[3]": {"biological_target": "Ephrin type-B receptor 1 (Homo sapiens) (UniProt P54762)", "experiment": "Inhibition of N-terminal 6His-tagged recombinant human EphB1 (564 to end residues) expressed in baculovirus infected Sf21 cells assessed as residual activity at 0.1 uM relative to control"}, "[4]": {"experiment": "Antitumor activity against human Acute myeloid leukemic cell xenografted in nu/nu mouse assessed as increase in median survival time at 120 mg/kg, po administered for 2 days and measured after 5 days (reference value: 36 days)", "assay_type": "functional, Leukemia cell", "conditions": "time 2 day"}, "HL-60": {"system": "HL-60", "experiment": "Antitumor activity against human HL-60 cells xenografted in nu/nu mouse assessed as tumor growth inhibition at 60 mg/kg, po administered for 10 days relative to control", "assay_type": "functional", "conditions": "HL-60, 240 h, time 10 day, read-out: TGI"}, "HEL": {"system": "HEL", "experiment": "Antiproliferative activity against human HEL cells assessed as inhibition of cell growth incubated for 72 hrs by cell-titer glo assay", "assay_type": "functional, cell-based", "outline": "as §1"}, "[5]": {"biological_target": "Serine/threonine-protein kinase 17A (Homo sapiens) (UniProt Q9UEE5)", "experiment": "Inhibition of N-terminal 6His-tagged recombinant full-length human DRAK1 expressed in baculovirus infected Sf21 cells assessed as residual activity at 0.1 uM relative to control"}, "U2OS": {"system": "U2OS", "experiment": "Induction of apoptosis in human U2OS cells assessed as colocalization of cells by measuring Histone H3 phosphorylation on Ser10 incubated for 24 hrs by DRAQ 5 staining based high content imaging assay relative to control", "assay_type": "functional"}, "[6]": {"biological_target": "Serine/threonine-protein kinase Chk1 (Homo sapiens, UniProt O14757)", "sequence (O14757 whole entry)": "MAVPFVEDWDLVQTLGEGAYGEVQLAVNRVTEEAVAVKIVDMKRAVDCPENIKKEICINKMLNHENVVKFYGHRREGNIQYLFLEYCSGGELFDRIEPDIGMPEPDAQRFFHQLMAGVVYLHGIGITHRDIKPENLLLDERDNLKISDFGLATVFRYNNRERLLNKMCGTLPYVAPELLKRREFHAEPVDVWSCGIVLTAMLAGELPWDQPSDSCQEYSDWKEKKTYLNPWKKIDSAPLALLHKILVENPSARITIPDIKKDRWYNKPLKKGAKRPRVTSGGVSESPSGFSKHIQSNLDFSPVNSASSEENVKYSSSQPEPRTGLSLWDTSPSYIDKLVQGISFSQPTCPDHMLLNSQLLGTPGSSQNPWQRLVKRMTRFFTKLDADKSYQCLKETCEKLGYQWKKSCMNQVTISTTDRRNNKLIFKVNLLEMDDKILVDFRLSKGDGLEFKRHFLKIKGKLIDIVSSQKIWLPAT", "experiment": "Inhibition of CHK1 (unknown origin) in presence of [gamma-33P]ATP"}, "[7]": {"biological_target": "Serine/threonine-protein kinase pim-2 (Homo sapiens, UniProt Q9P1W9)", "experiment": "Inhibition of PIM2 (unknown origin) in presence of [gamma-33P]ATP"}, "NCI-H526": {"system": "NCI-H526", "experiment": "Antiproliferative activity against human NCI-H526 cells assessed as inhibition of cell growth incubated for 72 hrs by cell-titer glo assay", "assay_type": "functional, cell-based", "conditions": "NCI-H526, 72 h", "outline": "(§2)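 Cells from ATCC or ECACC, kept in supplier-recommended medium with 1% penicillin-streptomycin at 37°C, 5% CO₂. Seeded at 10,000–30,000/cm² (adherent) or 100,000/mL (nonadherent) in medium with 10% fetal calf serum. Dosed after 24 h in duplicate with serial dilutions. Viable cells read by CellTiter-Glo 72 h later. IC50 from sigmoidal fit. At least two independent experiments.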"}, "[8]": {"biological_target": "Mitotic checkpoint serine/threonine-protein kinase BUB1 (Homo sapiens, UniProt O43683)", "sequence (O43683 whole entry)": "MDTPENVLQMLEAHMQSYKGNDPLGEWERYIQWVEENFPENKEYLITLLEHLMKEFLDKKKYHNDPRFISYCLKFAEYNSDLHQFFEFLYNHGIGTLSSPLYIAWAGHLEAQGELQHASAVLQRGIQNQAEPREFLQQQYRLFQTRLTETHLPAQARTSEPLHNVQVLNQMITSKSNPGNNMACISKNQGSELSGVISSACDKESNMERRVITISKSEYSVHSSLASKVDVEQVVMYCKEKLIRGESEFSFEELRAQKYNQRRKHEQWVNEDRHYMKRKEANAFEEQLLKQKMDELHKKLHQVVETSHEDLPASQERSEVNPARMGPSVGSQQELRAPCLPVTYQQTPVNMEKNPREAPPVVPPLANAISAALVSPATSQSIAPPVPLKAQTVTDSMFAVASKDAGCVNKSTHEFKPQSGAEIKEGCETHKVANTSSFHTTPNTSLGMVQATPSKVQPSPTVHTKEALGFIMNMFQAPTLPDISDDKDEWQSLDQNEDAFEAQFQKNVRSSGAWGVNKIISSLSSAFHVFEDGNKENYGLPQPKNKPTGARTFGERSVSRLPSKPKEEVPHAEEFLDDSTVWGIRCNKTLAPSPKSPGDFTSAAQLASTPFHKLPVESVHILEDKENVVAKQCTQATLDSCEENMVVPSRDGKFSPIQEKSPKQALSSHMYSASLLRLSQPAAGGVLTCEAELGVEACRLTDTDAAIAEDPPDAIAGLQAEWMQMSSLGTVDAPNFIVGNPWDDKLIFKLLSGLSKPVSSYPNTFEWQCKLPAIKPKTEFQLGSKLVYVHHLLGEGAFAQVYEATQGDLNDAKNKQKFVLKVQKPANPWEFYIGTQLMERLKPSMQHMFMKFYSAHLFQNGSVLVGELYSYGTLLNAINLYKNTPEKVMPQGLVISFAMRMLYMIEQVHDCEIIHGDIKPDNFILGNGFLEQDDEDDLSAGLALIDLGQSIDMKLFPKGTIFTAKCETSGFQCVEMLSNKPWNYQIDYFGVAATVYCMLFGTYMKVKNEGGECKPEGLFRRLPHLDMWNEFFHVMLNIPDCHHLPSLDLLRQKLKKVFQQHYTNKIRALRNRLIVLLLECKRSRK", "experiment": "Inhibition of BUB1 (unknown origin) in presence of [gamma-33P]ATP"}, "[9]": {"experiment": "AUC in Sprague-Dawley rat at 10 mg/kg, iv by LC-MS analysis", "assay_type": "ADME, organism-based", "conditions": "in vivo"}, "[10]": {"biological_target": "MAP kinase-activated protein kinase 5 (Homo sapiens) (UniProt Q8IW41)", "experiment": "Inhibition of N-terminal His6-tagged recombinant human full-length PRAK expressed in baculovirus infected Sf21 cells assessed as residual activity at 1 uM relative to control"}, "[11]": {"biological_target": "Ribosomal protein S6 kinase alpha-2 (Homo sapiens) (UniProt Q15349)", "sequence (Q15349 whole entry)": "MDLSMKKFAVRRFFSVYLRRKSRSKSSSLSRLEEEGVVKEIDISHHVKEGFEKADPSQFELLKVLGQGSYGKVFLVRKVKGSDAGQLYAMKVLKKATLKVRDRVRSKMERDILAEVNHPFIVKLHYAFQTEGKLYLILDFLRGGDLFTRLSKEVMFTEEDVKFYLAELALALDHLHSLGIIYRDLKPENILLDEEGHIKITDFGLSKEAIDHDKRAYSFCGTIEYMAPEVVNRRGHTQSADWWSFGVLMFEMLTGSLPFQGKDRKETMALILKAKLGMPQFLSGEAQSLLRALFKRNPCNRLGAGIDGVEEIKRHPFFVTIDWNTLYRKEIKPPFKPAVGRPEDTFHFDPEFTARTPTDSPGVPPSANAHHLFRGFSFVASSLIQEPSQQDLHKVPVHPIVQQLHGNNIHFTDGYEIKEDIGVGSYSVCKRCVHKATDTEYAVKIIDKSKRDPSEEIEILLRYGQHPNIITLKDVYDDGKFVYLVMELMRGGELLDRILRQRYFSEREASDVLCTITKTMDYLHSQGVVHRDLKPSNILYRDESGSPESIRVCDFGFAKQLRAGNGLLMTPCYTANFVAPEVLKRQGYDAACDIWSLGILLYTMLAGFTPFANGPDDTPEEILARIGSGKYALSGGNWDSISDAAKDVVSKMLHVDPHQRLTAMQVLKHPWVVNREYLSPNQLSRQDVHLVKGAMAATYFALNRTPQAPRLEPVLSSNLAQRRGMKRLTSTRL", "experiment": "Inhibition of N-terminal His6-tagged recombinant full-length human Rsk3 expressed in Sf21 cells assessed as residual activity at 1 uM relative to control"}, "[12]": {"experiment": "Toxicity in nu/nu mouse xenografted with human HCT-116 cells assessed as body weight loss at 45 mg/kg, iv administered for 3 days", "assay_type": "organism-based", "conditions": "in vivo, 72 h, time 3 day"}, "MFM-223": {"system": "MFM-223", "experiment": "Antiproliferative activity against human MFM-223 cells assessed as inhibition of cell growth incubated for 72 hrs by cell-titer glo assay", "assay_type": "functional, cell-based", "conditions": "MFM-223, 72 h", "outline": "as §2"}, "[13]": {"biological_target": "Serine/threonine-protein kinase 26 (Homo sapiens, UniProt Q9P289)", "experiment": "Inhibition of MST4 (unknown origin) in presence of [gamma-33P]ATP"}, "[14]": {"experiment": "Inhibition of AUR2 (unknown origin) in presence of [gamma-33P]ATP", "parameters": "species or system Homo sapiens"}, "[15]": {"biological_target": "Inhibitor of nuclear factor kappa-B kinase subunit beta (Homo sapiens) (UniProt O14920)", "sequence (O14920 whole entry)": "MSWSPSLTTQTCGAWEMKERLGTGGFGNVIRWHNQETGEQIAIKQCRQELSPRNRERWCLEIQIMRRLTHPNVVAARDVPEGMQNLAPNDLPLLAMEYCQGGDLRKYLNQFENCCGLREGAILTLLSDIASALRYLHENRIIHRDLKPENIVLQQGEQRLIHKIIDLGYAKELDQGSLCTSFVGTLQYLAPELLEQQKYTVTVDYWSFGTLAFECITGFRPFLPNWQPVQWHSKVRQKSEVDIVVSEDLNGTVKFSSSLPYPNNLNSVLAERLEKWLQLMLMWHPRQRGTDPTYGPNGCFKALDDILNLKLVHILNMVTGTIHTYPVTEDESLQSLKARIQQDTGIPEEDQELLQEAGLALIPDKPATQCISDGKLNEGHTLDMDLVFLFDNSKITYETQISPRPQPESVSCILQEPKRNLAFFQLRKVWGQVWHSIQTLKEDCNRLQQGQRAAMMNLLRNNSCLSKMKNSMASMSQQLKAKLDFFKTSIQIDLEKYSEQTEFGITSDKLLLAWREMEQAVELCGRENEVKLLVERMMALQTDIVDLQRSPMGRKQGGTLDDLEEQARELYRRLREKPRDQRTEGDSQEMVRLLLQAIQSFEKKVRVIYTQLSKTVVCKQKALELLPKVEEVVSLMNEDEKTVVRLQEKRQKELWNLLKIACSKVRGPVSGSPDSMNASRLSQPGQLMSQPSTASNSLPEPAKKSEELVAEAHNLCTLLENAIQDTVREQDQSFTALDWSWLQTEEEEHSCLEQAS", "experiment": "Inhibition of N-terminal His6 tagged recombinant full-length human IKKbeta expressed in baculovirus infected Sf21 cells assessed as residual activity at 1 uM relative to control"}, "[16]": {"experiment": "Inhibition of PDGFR (unknown origin) in presence of [gamma-33P]ATP", "parameters": "species or system Homo sapiens"}, "[17]": {"experiment": "Cmax in Beagle dog at 5 mg/kg, po by LC-MS analysis", "assay_type": "ADME, organism-based, Canis lupus familiaris", "conditions": "in vivo"}, "[18]": {"biological_target": "Serine/threonine-protein kinase NIM1 (Homo sapiens, UniProt Q8IY84)", "experiment": "Inhibition of NIM1 (unknown origin) in presence of [gamma-33P]ATP"}, "NCI-H929": {"system": "NCI-H929", "experiment": "Antiproliferative activity against human NCI-H929 cells assessed as inhibition of cell growth incubated for 72 hrs by cell-titer glo assay", "assay_type": "functional, cell-based", "conditions": "NCI-H929, 72 h", "outline": "as §2"}, "[19]": {"biological_target": "Homeodomain-interacting protein kinase 1 (Homo sapiens) (UniProt Q86Z02)", "experiment": "Inhibition of N-terminal 6His-tagged recombinant human HIPK1 (158 to 555 residues) expressed in baculovirus infected Sf21 cells assessed as residual activity at 1 uM relative to control"}, "[20]": {"biological_target": "Serine/threonine-protein kinase Nek3 (Homo sapiens) (UniProt P51956)", "experiment": "Inhibition of N-terminal 6His-tagged recombinant full length human NEK3 expressed in baculovirus infected Sf21 cells assessed as residual activity at 0.1 uM relative to control"}, "PC-3": {"system": "PC-3", "experiment": "Antiproliferative activity against human PC-3 cells assessed as inhibition of cell growth incubated for 72 hrs by cell-titer glo assay", "assay_type": "functional, cell-based", "conditions": "PC-3, 72 h", "outline": "as §2"}, "[21]": {"biological_target": "cGMP-dependent protein kinase 1 (Homo sapiens) (UniProt Q13976)", "sequence (Q13976 whole entry)": "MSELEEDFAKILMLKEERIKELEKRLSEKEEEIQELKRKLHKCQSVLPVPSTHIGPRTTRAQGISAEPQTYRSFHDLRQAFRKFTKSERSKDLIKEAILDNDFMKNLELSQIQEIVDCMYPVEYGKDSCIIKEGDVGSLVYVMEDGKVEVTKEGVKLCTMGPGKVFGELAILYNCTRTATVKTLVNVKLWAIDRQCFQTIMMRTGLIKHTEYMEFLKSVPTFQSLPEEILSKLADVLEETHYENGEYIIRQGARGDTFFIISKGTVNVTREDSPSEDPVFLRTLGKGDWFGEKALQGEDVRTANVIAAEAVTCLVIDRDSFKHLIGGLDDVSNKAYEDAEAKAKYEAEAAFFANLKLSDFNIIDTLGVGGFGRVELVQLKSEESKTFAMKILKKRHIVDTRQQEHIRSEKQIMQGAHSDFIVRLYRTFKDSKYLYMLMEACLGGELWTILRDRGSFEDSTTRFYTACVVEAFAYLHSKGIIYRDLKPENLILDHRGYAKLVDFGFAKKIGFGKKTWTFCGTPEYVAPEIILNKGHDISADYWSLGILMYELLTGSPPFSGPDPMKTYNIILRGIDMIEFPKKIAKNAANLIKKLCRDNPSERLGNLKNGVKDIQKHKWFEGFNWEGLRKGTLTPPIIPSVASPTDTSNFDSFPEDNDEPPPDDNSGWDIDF", "experiment": "Inhibition of N-terminal 6His-tagged recombinant, full-length human PKG1alpha expressed in baculovirus infected Sf21 cells assessed as residual activity at 0.1 uM relative to control"}, "[22]": {"biological_target": "Serine/threonine-protein kinase Nek7 (Homo sapiens) (UniProt Q8TDX7)", "experiment": "Inhibition of N-terminal His6-tagged recombinant human NEK7 (2 to end residues) expressed in baculovirus infected Sf21 cells assessed as residual activity at 0.1 uM relative to control"}}, "data": [{"smiles": "CN1CCN(c2ccc(OC(F)(F)F)c(Nc3ncc4c(n3)-c3c(c(C(N)=O)nn3CCO)CC4)c2)CC1", "note": "[ONVANSERTIB]", "values": [{"measurement": "half-life", "setting": "[1]", "result": 54, "unit": "min"}, {"measurement": "IC50", "setting": "[2]", "result": "> 10000", "unit": "nM"}, {"measurement": "IC50", "setting": "KM12", "result": 277, "unit": "nM"}, {"measurement": "Activity", "setting": "[3]", "result": 69, "unit": "%"}, {"measurement": "Time", "setting": "[4]", "result": 50, "unit": "days"}, {"measurement": "inhibition in vivo at 60 mg/kg", "setting": "HL-60", "result": 98, "unit": "%"}, {"measurement": "IC50", "setting": "HEL", "result": 48, "unit": "nM"}, {"measurement": "Activity", "setting": "[5]", "result": 58, "unit": "%"}, {"measurement": "Activity", "setting": "U2OS", "result": 13, "unit": "%"}, {"measurement": "IC50", "setting": "[6]", "result": "> 10000", "unit": "nM"}, {"measurement": "IC50", "setting": "[7]", "result": "> 10000", "unit": "nM"}, {"measurement": "IC50", "setting": "NCI-H526", "result": 31, "unit": "nM"}, {"measurement": "IC50", "setting": "[8]", "result": "> 10000", "unit": "nM"}, {"measurement": "AUC", "setting": "[9]", "result": 13.8, "unit": "µM·h"}, {"measurement": "Activity", "setting": "[10]", "result": 77, "unit": "%"}, {"measurement": "Activity", "setting": "[11]", "result": 84, "unit": "%"}, {"measurement": "Activity", "setting": "[12]", "result": "Toxic"}, {"measurement": "IC50", "setting": "MFM-223", "result": 10, "unit": "nM"}, {"measurement": "IC50", "setting": "[13]", "result": "> 10000", "unit": "nM"}, {"measurement": "IC50", "setting": "[14]", "result": "> 10000", "unit": "nM"}, {"measurement": "Activity", "setting": "[15]", "result": 127, "unit": "%"}, {"measurement": "IC50", "setting": "[16]", "result": "> 10000", "unit": "nM"}, {"measurement": "Cmax", "setting": "[17]", "result": 1200, "unit": "nM"}, {"measurement": "IC50", "setting": "[18]", "result": "> 10000", "unit": "nM"}, {"measurement": "IC50", "setting": "NCI-H929", "result": 63, "unit": "nM"}, {"measurement": "Activity", "setting": "[19]", "result": 90, "unit": "%"}, {"measurement": "Activity", "setting": "[20]", "result": 127, "unit": "%"}, {"measurement": "IC50", "setting": "PC-3", "result": 152, "unit": "nM"}, {"measurement": "Activity", "setting": "[21]", "result": 113, "unit": "%"}, {"measurement": "Activity", "setting": "[22]", "result": 123, "unit": "%"}]}]}
